According to paper PMC4832855 (Cancer Science, 2016):

Legend:
[1] = system: patients with advanced solid tumors; assay: Phase I first-in-human study: safety, tolerability, DLT, MTD; format: in vivo
In short: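 Open-label 3+3 dose-escalation/de-escalation; oral once-daily dosing under overnight fasting for 28 days, 1-week observation, then continuous; AEs graded by CTCAE v3.0 with attribution; DLTs included grade 3 fasting hyperglycemia, grade 3 non-fasting hyperglycemia >4 h, grade 4 hyperglycemia, grade ≥2 cardiac toxicity, other grade ≥3 non-hematologic events, grade 4 neutropenia >7 days, grade 4 thrombocytopenia.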

[2] = target: kinase insert domain receptor (Homo sapiens, UniProt P35968); assay: Kinase inhibition profiling at 100 nmol/L; format: biochemical; details: read-out: Inhibition at 100 nmol/L
Chain of kinase insert domain receptor (P35968 20-1356): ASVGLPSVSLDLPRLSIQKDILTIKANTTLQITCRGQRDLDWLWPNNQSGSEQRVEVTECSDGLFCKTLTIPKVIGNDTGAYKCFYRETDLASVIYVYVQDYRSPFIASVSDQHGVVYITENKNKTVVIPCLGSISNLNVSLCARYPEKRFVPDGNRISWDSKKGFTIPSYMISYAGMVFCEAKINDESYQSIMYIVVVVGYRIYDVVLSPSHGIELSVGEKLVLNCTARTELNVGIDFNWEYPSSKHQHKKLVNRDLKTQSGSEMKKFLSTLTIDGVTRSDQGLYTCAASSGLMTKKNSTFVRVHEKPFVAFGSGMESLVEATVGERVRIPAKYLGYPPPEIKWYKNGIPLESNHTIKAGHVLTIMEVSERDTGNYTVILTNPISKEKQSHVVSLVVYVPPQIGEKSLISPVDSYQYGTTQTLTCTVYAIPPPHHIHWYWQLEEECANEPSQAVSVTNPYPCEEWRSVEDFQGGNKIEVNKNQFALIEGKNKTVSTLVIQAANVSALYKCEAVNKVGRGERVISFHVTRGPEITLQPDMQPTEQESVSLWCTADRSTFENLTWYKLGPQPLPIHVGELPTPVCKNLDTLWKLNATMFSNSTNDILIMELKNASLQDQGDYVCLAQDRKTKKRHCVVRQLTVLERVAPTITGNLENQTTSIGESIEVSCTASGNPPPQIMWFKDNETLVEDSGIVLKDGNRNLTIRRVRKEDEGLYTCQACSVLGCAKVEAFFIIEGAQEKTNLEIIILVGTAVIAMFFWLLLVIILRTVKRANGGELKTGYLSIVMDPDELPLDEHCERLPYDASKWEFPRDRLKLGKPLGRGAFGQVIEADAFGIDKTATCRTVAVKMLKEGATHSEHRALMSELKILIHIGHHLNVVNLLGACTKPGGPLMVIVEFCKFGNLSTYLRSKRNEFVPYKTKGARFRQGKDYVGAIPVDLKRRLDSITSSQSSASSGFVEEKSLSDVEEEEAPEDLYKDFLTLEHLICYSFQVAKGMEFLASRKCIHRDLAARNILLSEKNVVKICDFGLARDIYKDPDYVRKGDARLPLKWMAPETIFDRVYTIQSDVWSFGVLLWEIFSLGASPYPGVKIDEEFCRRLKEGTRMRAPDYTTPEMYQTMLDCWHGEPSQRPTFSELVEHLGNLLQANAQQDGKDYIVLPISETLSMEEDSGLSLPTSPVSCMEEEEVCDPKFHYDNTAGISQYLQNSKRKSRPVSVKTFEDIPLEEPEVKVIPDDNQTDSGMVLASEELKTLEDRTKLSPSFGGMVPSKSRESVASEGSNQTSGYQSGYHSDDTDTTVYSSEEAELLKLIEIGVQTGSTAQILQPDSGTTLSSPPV

[3] = system: HT‐29/GFP human colon cancer cells; assay: Flow cytometric cell cycle analysis; format: cell-based
[4] = system: human sarcoma cell lines bearing the EWS/FLI‐1 chromosome translocation (TC‐71, SK‐N‐MC, SK‐ES‐1); assay: Anti-proliferative activity; format: cell-based; details: 72 h
Src = Src (Homo sapiens, UniProt P12931); assay: Kinase inhibition profiling at 100 nmol/L; format: biochemical; details: read-out: Inhibition at 100 nmol/L
Chain of Src (P12931 whole entry): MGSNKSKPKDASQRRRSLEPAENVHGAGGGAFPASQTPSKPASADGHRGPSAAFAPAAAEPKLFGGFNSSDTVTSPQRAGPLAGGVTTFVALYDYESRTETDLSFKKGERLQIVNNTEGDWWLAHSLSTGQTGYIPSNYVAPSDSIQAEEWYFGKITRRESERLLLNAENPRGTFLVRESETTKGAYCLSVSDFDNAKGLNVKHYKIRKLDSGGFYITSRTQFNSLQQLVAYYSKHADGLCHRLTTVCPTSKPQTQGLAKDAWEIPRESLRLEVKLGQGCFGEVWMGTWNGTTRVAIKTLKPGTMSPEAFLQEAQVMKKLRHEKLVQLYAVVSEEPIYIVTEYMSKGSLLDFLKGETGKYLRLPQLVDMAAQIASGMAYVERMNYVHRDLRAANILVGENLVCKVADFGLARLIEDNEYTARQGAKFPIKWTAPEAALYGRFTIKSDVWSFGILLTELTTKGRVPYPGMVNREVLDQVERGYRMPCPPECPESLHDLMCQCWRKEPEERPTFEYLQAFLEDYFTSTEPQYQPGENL

[5] = system: HT‐29/GFP colon cancer xenograft; assay: HT-29/GFP xenograft model; format: in vivo, mouse; details: 40 mg/kg orally once daily for 14 days, SCID mice

## Cc1ccsc1C(=O)Nc1cc(CN2CCN(C(=O)CO)CC2)ccc1/C=C/c1n[nH]c2ccccc12 [KW‐2450]
[1]; 50 mg/day (n = 6)
  Diarrhea, treatment‐related, Grade 1–2: 2 (33.3) No. of patients (%)
  Diarrhea, treatment‐related, Grade 3: 0 (0.0) No. of patients (%)
  Dizziness, treatment‐related, Grade 1–2: 2 (33.3) No. of patients (%)
  Dizziness, treatment‐related, Grade 3: 0 (0.0) No. of patients (%)
  Fatigue, treatment‐related, Grade 1–2: 4 (66.7) No. of patients (%)
  Fatigue, treatment‐related, Grade 3: 0 (0.0) No. of patients (%)
  Hyperglycemia, treatment‐related, Grade 1–2: 2 (33.3) No. of patients (%)
  Hyperglycemia, treatment‐related, Grade 3: 2 (33.3) No. of patients (%)
  Mucosal inflammation, treatment‐related, Grade 1–2: 1 (16.7) No. of patients (%)
  Mucosal inflammation, treatment‐related, Grade 3: 0 (0.0) No. of patients (%)
  Nausea, treatment‐related, Grade 1–2: 4 (66.7) No. of patients (%)
  Nausea, treatment‐related, Grade 3: 0 (0.0) No. of patients (%)
  Pain, treatment‐related, Grade 1–2: 2 (33.3) No. of patients (%)
  Pain, treatment‐related, Grade 3: 0 (0.0) No. of patients (%)
  Rash, treatment‐related, Grade 1–2: 0 (0.0) No. of patients (%)
  Rash, treatment‐related, Grade 3: 0 (0.0) No. of patients (%)
  Vomiting, treatment‐related, Grade 1–2: 1 (16.7) No. of patients (%)
  Vomiting, treatment‐related, Grade 3: 0 (0.0) No. of patients (%)
[1]; 50 mg/day, two of six patients, grade 3 non‐fasting hyperglycemia
  Patients with dose‐limiting toxicity: 33.3%
[1]; Total (n = 13)
  Anorexia, treatment‐related, Grade 1–2: 2 (15.4) No. of patients (%)
  Anorexia, treatment‐related, Grade 3: 0 (0.0) No. of patients (%)
  Constipation, treatment‐related, Grade 1–2: 2 (15.4) No. of patients (%)
  Constipation, treatment‐related, Grade 3: 0 (0.0) No. of patients (%)
  Decreased appetite, treatment‐related, Grade 1–2: 3 (23.1) No. of patients (%)
  Decreased appetite, treatment‐related, Grade 3: 0 (0.0) No. of patients (%)
  Diarrhea, treatment‐related, Grade 1–2: 2 (15.4) No. of patients (%)
  Diarrhea, treatment‐related, Grade 3: 0 (0.0) No. of patients (%)
  Dizziness, treatment‐related, Grade 1–2: 3 (23.1) No. of patients (%)
  Dizziness, treatment‐related, Grade 3: 0 (0.0) No. of patients (%)
  Fatigue, treatment‐related, Grade 1–2: 8 (61.5) No. of patients (%)
  Fatigue, treatment‐related, Grade 3: 0 (0.0) No. of patients (%)
  Hyperglycemia, treatment‐related, Grade 1–2: 3 (23.1) No. of patients (%)
  Hyperglycemia, treatment‐related, Grade 3: 2 (15.4) No. of patients (%)
  Mucosal inflammation, treatment‐related, Grade 1–2: 2 (15.4) No. of patients (%)
  Mucosal inflammation, treatment‐related, Grade 3: 0 (0.0) No. of patients (%)
  Nausea, treatment‐related, Grade 1–2: 6 (46.2) No. of patients (%)
  Nausea, treatment‐related, Grade 3: 0 (0.0) No. of patients (%)
  Pain, treatment‐related, Grade 1–2: 2 (15.4) No. of patients (%)
  Pain, treatment‐related, Grade 3: 0 (0.0) No. of patients (%)
  Vomiting, treatment‐related, Grade 1–2: 2 (15.4) No. of patients (%)
  Vomiting, treatment‐related, Grade 3: 0 (0.0) No. of patients (%)
[1]; once daily orally, continuous
  Maximum tolerated dose (MTD): 37.5 mg
[1]; oral, once daily
  Recommended phase II dose (RP2D): 37.5 mg/day
[2]
  inhibition at 0.1 µM: > 90%
[3]; higher concentrations of 1200 and 2000 nmol/L
  Cell cycle distribution: G1 and G2/M phase accumulations
[3]; lower concentrations of 120 and 400 nmol/L
  Cell cycle distribution: G1 phase accumulation
[4]
  GI50: 3.2 to 11 nM
Src
  inhibition at 0.1 µM: 53.8%
[5]
  In vivo growth inhibitory activity: modest in vivo growth inhibitory activity
